Measured values from ChEMBL document CHEMBL3259682, “Synthesis, β-haematin inhibition, and in vitro antimalarial testing of isocryptolepine analogues: SAR study of indolo[3,2-c]quinolines with various substituents at C2, C6, and N11” (Bioorg Med Chem, 2014).

Key:
Plasmodium falciparum [1] = assay: Antimalarial activity against erythrocytic stage of chloroquine-sensitive Plasmodium falciparum NF54 after 48 hrs by [3H]-hypoxanthine incorporation assay; type: functional, organism-based
Summary of the method: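 ³H-hypoxanthine incorporation against P. falciparum NF54. DMSO stocks at 10 mg/mL were added to cultures in hypoxanthine-free RPMI 1640 with HEPES, NaHCO₃, neomycin and Albumax, using human A⁺ red cells at 2.5% haematocrit and 0.3% parasitaemia. Eleven 3-fold serial dilutions were tested. Incubation was under 4% CO₂/3% O₂/93% N₂. ³H-hypoxanthine was added after 48 h, followed by a further 24 h. Cells were harvested onto glass-fibre filters. IC₅₀ is the mean of two independent assays.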

[2] = Binding affinity to haematin assessed as inhibition of beta-haematin formation after 5 to 6 hrs by pyridine-ferrichrome-based method
Summary of the method: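 Detergent (NP-40) mediated β-haematin formation assay, run manually. Compounds came from 20, 2 and 0.4 mM DMSO stocks, tested at 0–1000 µM final. Haematin was 100 µM final in 0.5 M acetate buffer, pH 4.8. Incubation was 5–6 h at 37 °C. Read-out used the pyridine-ferrichrome method with UV–vis absorbance. IC₅₀ came from sigmoidal dose–response fits.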

L6 = assay: Cytotoxicity against rat L6 cells after 70 hrs by Alamar Blue assay; type: functional, cell-based; conditions: L6, 70 h
Summary of the method: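 Rat skeletal myoblast L6 cells, 4000 per well, in RPMI 1640 with 1% L-glutamine and 10% fetal bovine serum. Eleven 3-fold serial drug dilutions were tested. Alamar Blue was added for a final 2 h. Fluorescence was read at excitation 536 nm and emission 588 nm. IC₅₀ is the mean of two independent assays.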

[3] = Selectivity index, ratio of IC50 for rat L6 cells to IC50 for erythrocytic stage of chloroquine-sensitive Plasmodium falciparum NF54; type: toxicity, cell-based; conditions: read-out: Ratio IC50
Summary of the method: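 Selectivity index is the L6 cytotoxicity IC₅₀ divided by the NF54 antiplasmodial IC₅₀. Each IC₅₀ is the mean of two independent assays.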

[4] = Selectivity index, ratio of IC50 for rat L6 cells to IC50 for chloroquine/pyrimethamine-resistant Plasmodium falciparum K1; type: toxicity, cell-based; conditions: read-out: Ratio IC50
[5] = Resistance index, ratio of IC50 for chloroquine/pyrimethamine-resistant Plasmodium falciparum K1 to IC50 for erythrocytic stage of chloroquine-sensitive Plasmodium falciparum NF54; type: functional
Summary of the method: (§1)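 Chloroquine/pyrimethamine-resistant K1 and drug-susceptible NF54 P. falciparum were grown in hypoxanthine-free RPMI 1640 with HEPES, NaHCO₃, neomycin and Albumax, in human A⁺ erythrocytes at 2.5% haematocrit and 0.3% parasitaemia. DMSO stocks were 10 mg/mL, tested in eleven 3-fold dilutions under 4% CO₂/3% O₂/93% N₂. ³H-hypoxanthine was added at 48 h, then 24 h more before filter harvest. IC₅₀ is the mean of two assays; RI = K1/NF54 IC₅₀.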

Plasmodium falciparum [6] = assay: Antimalarial activity against erythrocytic stage of chloroquine/pyrimethamine-resistant Plasmodium falciparum K1 after 48 hrs by [3H]-hypoxanthine incorporation assay; type: functional, organism-based; summary of the method: as §1

Row | SMILES | IC50 (Plasmodium falciparum [1]) [µM] | IC50 [2] [µM] | IC50 (L6) [µM] | selectivity ratio [3] | selectivity ratio [4] | Ratio IC50 [5] | IC50 (Plasmodium falciparum [6]) [µM]
1 | NCCCNc1nc2ccc(Br)cc2c2[nH]c3ccccc3c12 | 0.0081 | 19.4 | 0.891 | 110 | – | – | –
2 | S=C(NCCCNc1nc2ccccc2c2[nH]c3ccccc3c12)Nc1ccccc1 | 0.0235 | 18.5 | 0.249 | 10.6 | 5.1 | 2.1 | 0.0493
3 | NCCCCNc1nc2ccccc2c2[nH]c3ccccc3c12 | 0.0361 | 62 | 0.739 | 20.5 | – | – | –
4 | Cn1c2ccccc2c2c(NCCCN)nc3ccccc3c21 | 0.0723 | 24.2 | 0.279 | 3.9 | 3.3 | 1.2 | 0.0854
5 | NCCCN1CCN(CCCNc2nc3ccccc3c3[nH]c4ccccc4c23)CC1 | 0.0264 | 62.4 | 1.78 | 67.3 | – | – | –
6 | O=C(NCCCNc1nc2ccc(F)cc2c2[nH]c3ccccc3c12)Nc1ccccc1 | 0.0257 | 22.7 | 1.5 | 58.5 | 30.6 | 1.9 | 0.0492
7 | CN(C)CCCNc1nc2ccc(Br)cc2c2c1c1ccccc1n2C | 0.0486 | 39.9 | 0.457 | 9.4 | – | – | –
8 | O=C(NCCCNc1nc2ccc(Br)cc2c2[nH]c3ccccc3c12)Nc1ccccc1 | 0.0225 | 13.9 | 1.28 | 56.9 | 34.7 | 1.6 | 0.0369
9 | CC(C)(CN)CNc1nc2ccc(Cl)cc2c2[nH]c3ccccc3c12 | 0.0255 | 20.7 | 1.84 | 72.1 | 36.1 | 2 | 0.051
10 | CS(=O)(=O)NCCCNc1nc2ccccc2c2[nH]c3ccccc3c12 | 0.0543 | 118 | 1.06 | 19.6 | – | – | –
11 | c1ccc(CNc2nc3ccccc3c3[nH]c4ccccc4c23)cc1 | 0.0186 | 30.6 | 2.93 | 158 | – | – | –
12 | O=S(=O)(NCCCNc1nc2ccccc2c2[nH]c3ccccc3c12)c1ccccc1 | 0.072 | 24.2 | 0.811 | 11.3 | 8.7 | 1.3 | 0.0929
13 | COc1ccc2nc(NCCCNC(=O)Nc3ccccc3)c3c4ccccc4[nH]c3c2c1 | 0.0171 | 14.8 | 1.52 | 88.8 | 77.4 | 1.1 | 0.0196
14 | NCCCNc1nc2ccc(Cl)cc2c2[nH]c3ccccc3c12 | 0.0062 | 12.4 | 1.12 | 181 | 16.6 | 10.9 | 0.0677
15 | CN(C)CCCNc1nc2ccc(Cl)cc2c2c1c1ccccc1n2C | 0.0409 | 25.9 | 0.313 | 7.7 | – | – | –
16 | Cc1ccc2nc(NCCCN)c3c4ccccc4n(C)c3c2c1 | 0.0314 | 29.5 | 0.192 | 6.1 | – | – | –
17 | O=C(NCCCNc1nc2cccc(Br)c2c2[nH]c3ccccc3c12)Nc1ccccc1 | 0.289 | 22 | 3.62 | 12.6 | – | – | –
18 | Cn1c2ccccc2c2c(NCC(C)(C)CN)nc3ccccc3c21 | 0.274 | 1000 | 0.259 | 0.9 | – | – | –
19 | O=C(NCCCCCCNc1nc2ccccc2c2[nH]c3ccccc3c12)Nc1ccccc1 | 0.0221 | 16.2 | 0.862 | 39 | 35.3 | 1.1 | 0.0244
20 | Cn1c2ccccc2c2c(NCCCN)nc3ccc(Cl)cc3c21 | 0.0354 | 28 | 0.62 | 17.5 | – | – | –
21 | C[C@@H]1CC[C@H]2[C@@H](C)C(=O)O[C@@H]3O[C@@]4(C)CC[C@@H]1[C@]32OO4 [ARTEMISININ] | 0.0043 | – | – | – | – | 0.7 | 0.0028
22 | O=C(NCCCNc1nc2ccccc2c2[nH]c3ccccc3c12)c1cccs1 | 0.0724 | 24.1 | 3.5 | 48.3 | 41.2 | 1.2 | 0.0849
23 | O=C(NCCCNc1nc2ccc([N+](=O)[O-])cc2c2[nH]c3ccccc3c12)Nc1ccccc1 | 0.0242 | 15.2 | 4.64 | 192 | – | – | –

Row | SMILES | IC50 (Plasmodium falciparum [1]) [µM] | IC50 [2] [µM] | IC50 (L6) [µM] | selectivity ratio [3] | selectivity ratio [4] | Ratio IC50 [5] | IC50 (Plasmodium falciparum [6]) [µM]
24 | O=C(NCCCNc1nc2ccc(Cl)cc2c2[nH]c3ccccc3c12)Nc1ccccc1 | 0.027 | 14.4 | 2.57 | 95.1 | 51.4 | 1.9 | 0.05
25 | Cn1c2ccccc2c2c(NCCCN)nc3ccc(F)cc3c21 | 0.0527 | 25.8 | 0.292 | 5.5 | – | – | –
26 | NCCCNc1nc2ccc(F)cc2c2[nH]c3ccccc3c12 | 0.013 | 14.3 | 0.639 | 49.1 | – | – | –
27 | Clc1nc2ccccc2c2[nH]c3ccccc3c12 | 10.2 | > 1000 | 193 | 18.9 | – | – | –
28 | CN(C)CCCNc1nc2ccccc2c2[nH]c3ccccc3c12 | 0.0094 | 83.6 | 0.606 | 64.3 | 24.1 | 2.66 | 0.0251
29 | O=C(NCCCNc1nc2ccccc2c2[nH]c3ccccc3c12)Nc1ccccc1 | 0.0024 | 23.9 | 1.15 | 480 | 21.5 | 22.4 | 0.0537
30 | Cn1c2ccccc2c2c(NCC(C)(C)CN)nc3ccc(Br)cc3c21 | 0.0583 | 41.2 | 0.576 | 9.9 | – | – | –
31 | Cn1cc2c3ccccc3nc-2c2ccccc21 [ISOCRYPTOLEPINE] | – | – | – | – | 1.5 | – | –
32 | c1ccc2c(c1)nc(N1CCCNCC1)c1c3ccccc3[nH]c21 | 0.0632 | 171 | 4.11 | 65 | – | – | –
33 | CN(C)CCCNc1nc2ccccc2c2c1c1ccccc1n2C | 0.0932 | > 1000 | 0.701 | 7.5 | – | – | –
34 | OCCNc1nc2ccccc2c2[nH]c3ccccc3c12 | 0.141 | 200 | 0.891 | 6.3 | – | – | –
35 | c1ccc2c(c1)nc(NCC1CCCO1)c1c3ccccc3[nH]c21 (stereo not drawn) | 0.113 | 148 | 2.05 | 18.1 | – | – | –
36 | CCN(CC)Cc1cc(Nc2ccnc3cc(Cl)ccc23)ccc1O | – | 11 | – | – | – | – | –
37 | COc1ccc2nc(NCCCN)c3c4ccccc4n(C)c3c2c1 | 0.0329 | 56.9 | 0.138 | 4.2 | – | – | –
38 | Cn1c2ccccc2c2c(NCC(C)(C)CN)nc3ccc(Cl)cc3c21 | 0.0954 | 38.4 | 0.425 | 4.5 | – | – | –
39 | Cn1c2ccccc2c2c(Cl)nc3ccccc3c21 | 7.39 | > 1000 | 17.3 | 2.3 | – | – | –
40 | COc1ccc(Nc2nc3ccccc3c3[nH]c4ccccc4c23)c(OC)c1 | 0.317 | 44.1 | 15.2 | 48 | – | – | –
41 | CCN(CC)CCCC(C)Nc1ccnc2cc(Cl)ccc12 (stereo not drawn) [CHLOROQUINE] | – | 30 | – | – | – | – | –
42 | OCCCNc1nc2ccccc2c2[nH]c3ccccc3c12 | 0.227 | 287 | 0.717 | 3.2 | – | – | –
43 | Cn1c2ccccc2c2c(NCCCN)nc3ccc(Br)cc3c21 | 0.0313 | 26.6 | 0.825 | 26.3 | – | – | –
44 | Cn1c2ccccc2c2c(NCCCNC(=O)Nc3ccccc3)nc3ccccc3c21 | 0.0073 | 22.7 | 0.108 | 14.8 | – | – | –
45 | CCN(CC)C(=O)NCCCNc1nc2ccccc2c2[nH]c3ccccc3c12 | 0.0411 | 39.2 | 3.57 | 86.8 | – | – | –
46 | Cc1ccc2nc(NCCCN)c3c4ccccc4[nH]c3c2c1 | 0.0361 | 60.9 | 0.322 | 8.9 | – | – | –
